Active and inactive are the calls of the source. No cut-off for these calls is given here.
How the values were obtained:
SQ20B = test: Cytotoxicity against human SQ20B cells after 72 hrs by MTT assay; format: functional, cell-based
Method in brief: (§1)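 Monolayer culture in RPMI with 10% fetal calf serum, 2 mM glutamine, penicillin/streptomycin, 37 °C, humidified 5% CO2, checked for Mycoplasma. Cells seeded at 2 × 10³/well; after drug exposure, 0.4 mg/ml MTT for 4 h at 37 °C. Formazan dissolved in DMSO, absorbance read at 560 nm. Untreated cells served as positive control, drug medium without cells as negative control.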

HOP-62 = test: Cytotoxicity against human HOP62 cells after 72 hrs by MTT assay; format: functional, cell-based; method in brief: as §1
COLO 205 = test: Cytotoxicity against human COLO205 cells after 72 hrs by MTT assay; format: functional, cell-based; method in brief: as §1
mTORC1 (Homo sapiens) [1] = target: T1, mTORC1 (Homo sapiens) (UniProt P42345+Q8N122+Q9BVC4); test: Inhibition of mTORC1 in human SK-HEP1 cells assessed as reduction of S6 phosphorylation at 0.1 to 8 uM after 24 hrs by Western blotting; format: cell-based
Method in brief: (§2)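 Membranes were blocked in 5% milk/0.05% Tween 20-PBS and probed overnight with primary antibody against p-S6, p-4EBP1 or p-Akt (S473). Detection used HRP secondary antibody and enhanced chemiluminescence.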

mTORC1 (Homo sapiens) [2] = target: T1, mTORC1 (Homo sapiens); test: Inhibition of mTORC1 in human SK-HEP1 cells assessed as reduction of 4-EBP1 phosphorylation at 0.1 to 8 uM after 24 hrs by Western blotting; format: cell-based; method in brief: as §2
mTORC1 (Homo sapiens) [3] = target: T1, mTORC1 (Homo sapiens); test: Inhibition of mTORC1 in human COLO205 cells assessed as reduction of S6 phosphorylation at 0.1 to 8 uM after 24 hrs by Western blotting; format: cell-based; conditions: COLO 205; method in brief: as §2
mTORC1 (Homo sapiens) [4] = target: T1, mTORC1 (Homo sapiens); test: Inhibition of mTORC1 in human COLO205 cells assessed as reduction of 4-EBP1 phosphorylation at 0.1 to 8 uM after 24 hrs by Western blotting; format: cell-based; conditions: COLO 205; method in brief: as §2
mTORC1 (Homo sapiens) [5] = target: T1, mTORC1 (Homo sapiens); test: Inhibition of mTORC1 in human SK-HEP1 cells assessed as AKT phosphorylation at Ser473 at 0.1 to 8 uM after 24 hrs by Western blotting; format: cell-based; method in brief: as §2
mTORC1 (Homo sapiens) [6] = target: T1, mTORC1 (Homo sapiens); test: Inhibition of mTORC1 in human COLO205 cells assessed as AKT phosphorylation at Ser473 at 0.1 to 8 uM after 24 hrs by Western blotting; format: cell-based; conditions: COLO 205; method in brief: as §2

T1 sequence (Q8N122 whole entry, looked up, other chains not shown): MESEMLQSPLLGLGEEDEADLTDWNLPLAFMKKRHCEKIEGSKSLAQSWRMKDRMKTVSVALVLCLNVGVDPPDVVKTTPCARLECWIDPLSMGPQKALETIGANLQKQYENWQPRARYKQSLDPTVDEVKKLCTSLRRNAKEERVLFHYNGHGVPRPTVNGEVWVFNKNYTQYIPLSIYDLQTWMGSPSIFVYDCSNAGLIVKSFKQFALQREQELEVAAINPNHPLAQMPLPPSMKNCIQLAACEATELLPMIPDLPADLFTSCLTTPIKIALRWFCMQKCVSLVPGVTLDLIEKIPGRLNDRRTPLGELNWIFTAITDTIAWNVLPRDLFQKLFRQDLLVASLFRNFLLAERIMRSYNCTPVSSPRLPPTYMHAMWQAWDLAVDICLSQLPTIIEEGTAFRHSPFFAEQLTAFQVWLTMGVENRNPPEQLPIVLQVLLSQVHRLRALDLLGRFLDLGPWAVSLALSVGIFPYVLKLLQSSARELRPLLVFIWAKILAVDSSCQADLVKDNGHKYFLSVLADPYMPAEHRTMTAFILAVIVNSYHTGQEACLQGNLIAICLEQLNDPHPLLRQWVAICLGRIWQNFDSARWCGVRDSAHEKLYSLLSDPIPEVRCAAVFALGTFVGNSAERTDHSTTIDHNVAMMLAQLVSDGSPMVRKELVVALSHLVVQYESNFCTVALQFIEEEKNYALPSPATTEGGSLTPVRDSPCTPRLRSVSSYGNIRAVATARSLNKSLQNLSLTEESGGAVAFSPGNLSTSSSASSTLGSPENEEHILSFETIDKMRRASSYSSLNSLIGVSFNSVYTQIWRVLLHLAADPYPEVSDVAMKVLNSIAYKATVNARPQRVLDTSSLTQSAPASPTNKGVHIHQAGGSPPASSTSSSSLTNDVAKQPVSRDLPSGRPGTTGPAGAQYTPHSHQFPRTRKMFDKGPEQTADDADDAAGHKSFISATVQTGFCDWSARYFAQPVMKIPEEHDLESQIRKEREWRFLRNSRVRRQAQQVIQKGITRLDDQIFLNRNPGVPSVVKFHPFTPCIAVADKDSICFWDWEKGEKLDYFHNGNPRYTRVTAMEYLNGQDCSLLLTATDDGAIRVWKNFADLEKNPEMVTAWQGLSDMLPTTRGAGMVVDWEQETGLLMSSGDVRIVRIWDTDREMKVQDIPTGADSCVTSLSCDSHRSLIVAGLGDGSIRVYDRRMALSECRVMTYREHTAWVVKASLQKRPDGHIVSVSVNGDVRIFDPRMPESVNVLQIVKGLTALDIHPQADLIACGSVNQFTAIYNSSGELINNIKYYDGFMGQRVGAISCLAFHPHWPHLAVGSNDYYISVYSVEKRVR
T1 sequence (Q9BVC4 whole entry, looked up, other chains not shown): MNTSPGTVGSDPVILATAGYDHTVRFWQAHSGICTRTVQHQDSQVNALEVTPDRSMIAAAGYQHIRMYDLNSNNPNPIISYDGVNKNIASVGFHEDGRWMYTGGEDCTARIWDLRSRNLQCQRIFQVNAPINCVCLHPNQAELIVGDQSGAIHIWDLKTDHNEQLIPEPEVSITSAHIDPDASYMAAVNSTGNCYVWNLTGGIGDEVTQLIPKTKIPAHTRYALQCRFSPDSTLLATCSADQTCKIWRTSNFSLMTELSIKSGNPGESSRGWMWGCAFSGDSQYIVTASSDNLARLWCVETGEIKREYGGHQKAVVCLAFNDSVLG

Structure (SMILES) | IC50 (SQ20B) [nM] | further results
COc1ccc(-c2cc3c(CN4CCC(N5CCCCC5)CC4)c(O)ccc3o2)c(OC)c1 | 1100 | 
Oc1ccc2oc(-c3cccc4ccccc34)cc2c1CN1CCC(N2CCCCC2)CC1 | 860 | 
O=S(=O)(Oc1ccc2oc(-c3ccccc3)cc2c1CN1CCC(N2CCCCC2)CC1)C(F)(F)F | 2800 | 
Oc1ccc2oc(-c3cccs3)cc2c1CN1CCC(N2CCCCC2)CC1 | 2700 | 
OCc1c(-c2ccccc2)oc2ccc(O)c(CN3CCC(N4CCCCC4)CC3)c12 | 3400 | 
Cn1c(-c2ccccc2)cc2c(CN3CCC(N4CCCCC4)CC3)c(O)ccc21 | 19000 | 
c1ccc(-c2cc3c(CN4CCC(N5CCCCC5)CC4)cccc3o2)cc1 | 7500 | 
Oc1ccc2oc(-c3ccccc3Cl)cc2c1CN1CCC(N2CCCCC2)CC1 | 2600 | 
COc1ccc2oc(-c3ccccc3OCc3ccccc3)cc2c1CN1CCC(N(C)C)CC1 | 460 | Activity (HOP-62): Active; Activity (COLO 205): Active; inhibition (mTORC1 (Homo sapiens) [1]): Active; inhibition (mTORC1 (Homo sapiens) [2]): Active; inhibition (mTORC1 (Homo sapiens) [3]): Active; inhibition (mTORC1 (Homo sapiens) [4]): Active
Oc1ccc2oc(-c3ccco3)cc2c1CN1CCC(N2CCCCC2)CC1 | 4000 | 
Oc1ccc2c(ccn2Cc2ccccc2)c1CN1CCC(N2CCCCC2)CC1 | 17000 | 
COc1cccc2cc(-c3nc([C@H]4CC[C@H](C(=O)O)CC4)n4ncnc(N)c34)[nH]c12 |  | Activity (HOP-62): Active; Activity (COLO 205): Active
CO[C@H]1C[C@@H]2CC[C@@H](C)[C@@](O)(O2)C(=O)C(=O)N2CCCC[C@H]2C(=O)O[C@H]([C@H](C)C[C@@H]2CC[C@@H](OCCO)[C@H](OC)C2)CC(=O)[C@H](C)/C=C(\C)[C@@H](O)[C@@H](OC)C(=O)[C@H](C)C[C@H](C)/C=C/C=C/C=C/1C [EVEROLIMUS] | 7300 | Activity (HOP-62): inactive; Activity (COLO 205): Active; inhibition (mTORC1 (Homo sapiens) [1]): Active; inhibition (mTORC1 (Homo sapiens) [2]): Active; inhibition (mTORC1 (Homo sapiens) [5]): inactive; inhibition (mTORC1 (Homo sapiens) [3]): Active; inhibition (mTORC1 (Homo sapiens) [4]): Active; inhibition (mTORC1 (Homo sapiens) [6]): inactive
COc1ccc2oc(-c3ccccc3)cc2c1CN1CCC(N2CCCCC2)CC1 | 2500 | 
CCOC(=O)c1c(-c2ccccc2)oc2ccc(O)c(CN3CCC(N4CCCCC4)CC3)c12 | 1500 | 
Cc1c(-c2ccccc2)oc2ccc(O)c(CN3CCC(N4CCCCC4)CC3)c12 | 1200 | 
O=S(=O)(Nc1ccc2oc(-c3ccccc3)cc2c1CN1CCC(N2CCCCC2)CC1)C(F)(F)F | 2100 | 

Structure (SMILES) | IC50 (SQ20B) [nM] | further results
Oc1ccc2occ(-c3ccccc3)c2c1CN1CCC(N2CCCCC2)CC1 | 11000 | 
Oc1ccc2oc(-c3ccccc3)nc2c1CN1CCC(N2CCCCC2)CC1 | 6500 | 
Oc1ccc2oc(-c3ccc(Cl)c(Cl)c3)cc2c1CN1CCC(N2CCCCC2)CC1 | 2300 | 
Oc1ccc2[nH]c(-c3ccccc3)nc2c1CN1CCC(N2CCCCC2)CC1 | 21000 | 
Oc1ccc2oc(-c3cccc(Cl)c3)cc2c1CN1CCC(N2CCCCC2)CC1 | 920 | 
Oc1ccc2oc(-c3ccccc3)cc2c1CN1CCC(N2CCCCC2)CC1 | 1400 | Activity (HOP-62): Active; Activity (COLO 205): Active
COc1ccccc1-c1cc2c(CN3CCC(N4CCCCC4)CC3)c(O)ccc2o1 | 1300 | 
CO[C@H]1C[C@@H]2CC[C@@H](C)[C@@](O)(O2)C(=O)C(=O)N2CCCC[C@H]2C(=O)O[C@H]([C@H](C)C[C@@H]2CC[C@@H](O)[C@H](OC)C2)CC(=O)[C@H](C)/C=C(\C)[C@@H](O)[C@@H](OC)C(=O)[C@H](C)C[C@H](C)/C=C/C=C/C=C/1C |  | inhibition (mTORC1 (Homo sapiens) [1]): Active; inhibition (mTORC1 (Homo sapiens) [2]): Active; inhibition (mTORC1 (Homo sapiens) [3]): Active; inhibition (mTORC1 (Homo sapiens) [4]): Active
COc1cccc(-c2cc3c(CN4CCC(N5CCCCC5)CC4)c(O)ccc3o2)c1 | 2000 | 
Oc1ccc2oc(-c3ccccc3OCc3ccccc3)cc2c1CN1CCC(N2CCCCC2)CC1 | 380 | Activity (HOP-62): Active; Activity (COLO 205): Active
COc1ccc(-c2cc3c(CN4CCC(N(C)C)CC4)c(O)ccc3o2)cc1 | 1200 | 
Oc1ccc2cc(-c3ccccc3)oc2c1CN1CCC(N2CCCCC2)CC1 | 11000 | 
Oc1ccc2oc(-c3ccc(Cl)cc3)cc2c1CN1CCC(N2CCCCC2)CC1 | 860 | 
CN(C)Cc1c(O)ccc2oc(-c3ccccc3)cc12 | 32000 | 
COc1ccc(-c2cc3c(CN4CCC(N5CCCCC5)CC4)c(O)ccc3o2)cc1 | 850 | 
c1ccc(-c2cc3c(CN4CCC(N5CCCCC5)CC4)nccc3o2)cc1 | 18000 | 
Oc1ccc2oc(-c3ccc4ccccc4c3)cc2c1CN1CCC(N2CCCCC2)CC1 | 2800 | 
